Here are results for 20 compounds from ChEMBL document CHEMBL1126621 (J Med Chem, 1993).

The term IC50 denotes the concentration that inhibits the measured activity by half. Low readings indicate greater potency in that assay, high ones weaker potency in that assay.

Bridge positions count the residues as written; N and C are the ends. Square brackets hold non-standard residues; d marks the D form. Peptide text beside a SMILES is read from it. Pen = CC(C)(S)[C@H](N)C(=O)O Where only a bound is given, the exact number is not on record here.

Assay [1] can be described thus: Relative affinity for delta and kappa opioid receptors of guinea pig brain homogenate. The conditions noted are these: Cavia porcellus.
In assay [2] the target is Delta-type opioid receptor (Mus musculus, UniProt P32300). As to the kind of experiment: Inhibition of delta-selective antagonist binding to opioid receptor of mouse vas dferens. In short, it runs like this: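 Mouse vas deferens at 500 mg tension in Mg-free Krebs, 37 °C, 95% O2/5% CO2. Field-stimulated with 2-ms supramaximal pulses; isometric contractions recorded. Cumulative concentration-response. At least 2 assays in duplicate.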

Assay [3] has as its target T1, Kappa-type opioid receptor (Cavia porcellus, UniProt P41144). Nature of the assay: (§1) Inhibition of [3H]U-69593 binding to kappa opioid receptor of guinea pig brain homogenate. In a few lines:
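Adult male Hartley guinea pig whole-brain membranes in 50 mM Tris-HCl pH 7.4, preincubated 25 °C 30 min to strip endogenous peptides. Assay buffer: Tris with BSA, bestatin, bacitracin, captopril, PMSF. Ten concentrations over 800-fold range, duplicate tubes. 10 μM naltrexone defined nonspecific binding. 25 °C for 3 h, then PEI-treated GF/B filtration and scintillation counting. One/two-site nonlinear regression or logistic fit. ≥3 independent runs, mean ± SEM.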

For another assay, the target named is Mu-type opioid receptor (Cavia porcellus, UniProt P97266). Nature of the assay: Inhibition of [3H]PL-17 binding to mu opioid receptor of guinea pig brain homogenate.
Assay [4] has as its target T1, Kappa-type opioid receptor. The assay is described as §1. In short, it runs like this:
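Adult male Hartley guinea pig whole-brain membranes in 50 mM Tris-HCl pH 7.4, preincubated 25 °C 30 min to strip endogenous peptides. Assay buffer: Tris with BSA, bestatin, bacitracin, captopril, PMSF. Radioligand: [3H]DPDPE 1.0 nM (δ) or [3H]U-69,593 0.75 nM (κ). Ten concentrations over 800-fold range, duplicate tubes. 10 μM naltrexone defined nonspecific binding. 25 °C for 3 h, then PEI-treated GF/B filtration and scintillation counting. One/two-site nonlinear regression or logistic fit. ≥3 independent runs, mean ± SEM.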
This is another data set of the same source.

Sequence of Mu-type opioid receptor (P97266 whole entry): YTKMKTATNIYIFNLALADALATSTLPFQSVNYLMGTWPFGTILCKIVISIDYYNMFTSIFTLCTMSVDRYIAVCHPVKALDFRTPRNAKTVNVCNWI
Sequence of Delta-type opioid receptor (P32300 whole entry): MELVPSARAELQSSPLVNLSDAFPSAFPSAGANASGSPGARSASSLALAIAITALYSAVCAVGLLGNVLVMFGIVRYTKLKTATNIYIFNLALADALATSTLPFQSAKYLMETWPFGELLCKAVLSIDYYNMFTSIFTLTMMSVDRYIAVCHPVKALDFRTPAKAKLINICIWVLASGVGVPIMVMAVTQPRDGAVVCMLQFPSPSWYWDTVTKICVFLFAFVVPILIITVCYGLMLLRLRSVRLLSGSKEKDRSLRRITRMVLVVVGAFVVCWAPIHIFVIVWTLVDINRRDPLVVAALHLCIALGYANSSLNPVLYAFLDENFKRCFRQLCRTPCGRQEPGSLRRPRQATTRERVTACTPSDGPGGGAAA
T1 sequence (P41144 whole entry): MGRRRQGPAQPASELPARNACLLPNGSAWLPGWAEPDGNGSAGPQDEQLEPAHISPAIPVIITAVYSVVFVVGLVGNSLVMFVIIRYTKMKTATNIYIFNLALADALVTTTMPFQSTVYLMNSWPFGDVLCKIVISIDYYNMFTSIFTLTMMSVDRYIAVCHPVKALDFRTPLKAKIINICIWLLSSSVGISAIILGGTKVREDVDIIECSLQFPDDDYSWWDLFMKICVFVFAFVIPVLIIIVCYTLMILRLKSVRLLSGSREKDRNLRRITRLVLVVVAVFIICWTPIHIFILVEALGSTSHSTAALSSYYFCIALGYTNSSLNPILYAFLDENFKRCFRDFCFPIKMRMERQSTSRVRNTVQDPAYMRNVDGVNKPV

Compound `CC[C@H](C)[C@H]1NC(=O)[C@H](CCCN=C(N)N)NC(=O)[C@@H](CCCN=C(N)N)NC(=O)[C@H](NC(=O)[C@H](Cc2ccccc2)NC(=O)CNC(=O)CNC(=O)[C@@H](N)Cc2ccc(O)cc2)CSSC[C@H](C(=O)N[C@H](CCCN=C(N)N)C(=O)N[C@H](CCCCN)C(=O)O)NC1=O` displayed a Selectivity in assay [1] of 43.
Regarding `CC[C@H](C)[C@@H]1NC(=O)[C@H](CCCNC(=N)N)NC(=O)[C@H](CCCNC(=N)N)NC(=O)[C@@H](NC(=O)[C@H](Cc2ccccc2)NC(=O)CNC(=O)CNC(=O)[C@@H](N)Cc2ccccc2)CSSC[C@@H](C(N)=O)NC(=O)[C@@H]2CCCN2C(=O)[C@H](CCCNC(=N)N)NC1=O` (H-FGGFCRRIRPC-NH2; disulfide 5-11), the half-maximal inhibitory concentration (IC50) in assay [2] was greater than 3000 nM; in assay [3], 15.1 nM; on Mu-type opioid receptor, 61.2 nM.
In turn, `CC(C)C[C@H](NC(=O)[C@H](Cc1ccccc1)NC(=O)CNC(=O)CNC(=O)[C@@H](N)Cc1ccc(O)cc1)C(=O)N[C@@H](CCCN=C(N)N)C(=O)N[C@@H](CCCN=C(N)N)C(=O)N[C@H]1CSSC[C@H](C(=O)O)NC(=O)[C@@H](CC(C)C)NC(=O)[C@H](CCCCN)NC(=O)[C@H]2CCCN2C(=O)[C@H](CCCN=C(N)N)NC1=O` registered a Selectivity in assay [1] of 55.
As for `CC[C@H](C)[C@H]1NC(=O)[C@H](CCCN=C(N)N)NC(=O)[C@@H](CCCN=C(N)N)NC(=O)[C@H](NC(=O)[C@H](Cc2ccccc2)NC(=O)CNC(=O)CNC(=O)[C@@H](N)Cc2ccc(O)cc2)CSSC[C@H](C(=O)O)NC(=O)[C@@H](CC(C)C)NC(=O)[C@H](CCCCN)NC(=O)C2CCCN2C(=O)[C@H](CCCN=C(N)N)NC1=O` (stereo in doubt), the Selectivity in assay [1] was determined as 46.
On the same count and under the same terms, as for `CC[C@H](C)[C@H]1NC(=O)[C@H](CCCN=C(N)N)NC(=O)[C@@H](CCCN=C(N)N)NC(=O)[C@H](NC(=O)[C@H](Cc2ccccc2)NC(=O)CNC(=O)CNC(=O)[C@@H](N)Cc2ccccc2)CSSC[C@H](C(=O)O)NC(=O)[C@H]2CCCN2C(=O)[C@H](CCCN=C(N)N)NC1=O`, the figure is 26.
Still for that read-out and setting: in the case of `CC[C@H](C)[C@H]1NC(=O)[C@H](CCCN=C(N)N)NC(=O)[C@@H](CCCN=C(N)N)NC(=O)[C@H](NC(=O)[C@H](Cc2ccccc2)NC(=O)CNC(=O)CNC(=O)[C@@H](N)Cc2ccc(O)cc2)CSSC[C@H](C(=O)N2CCC[C@@H]2C(=O)N[C@H](CCCCN)C(=O)O)NC1=O` it was 36.
On the same count and under the same terms, in the case of `CC[C@H](C)[C@H]1NC(=O)[C@H](CCCN=C(N)N)NC(=O)[C@@H](CCCN=C(N)N)NC(=O)[C@H](NC(=O)[C@H](Cc2ccccc2)NC(=O)CNC(=O)[C@@H](C)NC(=O)[C@@H](N)Cc2ccc(O)cc2)CSSC[C@H](C(=O)O)NC(=O)[C@H]2CCCN2C(=O)[C@H](CCCN=C(N)N)NC1=O` it was 1.3.
Regarding `CC[C@H](C)[C@@H]1NC(=O)[C@H](CCCNC(=N)N)NC(=O)[C@@H](NC(=O)[C@H](CC(C)C)NC(=O)[C@H](Cc2ccccc2)NC(=O)CNC(=O)CNC(=O)[C@@H](N)Cc2ccc(O)cc2)CSSC[C@@H](C(=O)N[C@@H](CCCCN)C(N)=O)NC(=O)[C@H](CCCNC(=N)N)NC1=O` (H-YGGFLCRIRCK-NH2; disulfide 6-10), the IC50 in assay [2] came out at 92.6 nM; in assay [3], 0.047 nM; on Mu-type opioid receptor it was 0.091 nM.
Compound `CC[C@H](C)[C@H]1NC(=O)[C@H](CCCN=C(N)N)NC(=O)[C@@H](CCCN=C(N)N)NC(=O)[C@H](NC(=O)[C@H](Cc2ccccc2)NC(=O)CNC(=O)CNC(=O)[C@@H](N)Cc2ccc(O)cc2)C(C)(C)SSC[C@H](C(=O)O)NC(=O)[C@H]2CCCN2C(=O)[C@H](CCCN=C(N)N)NC1=O` had a Selectivity in assay [1] of 165.
With `CC[C@H](C)[C@@H]1NC(=O)[C@H](CCCN=C(N)N)NC(=O)[C@H](CCCN=C(N)N)NC(=O)[C@@H](NC(=O)[C@H](Cc2ccccc2)NC(=O)CNC(=O)CNC(=O)[C@@H](N)Cc2ccc(O)cc2)CSSC[C@@H](C(=O)N[C@@H](CCCN=C(N)N)C(=O)N[C@@H](CCCCN)C(N)=O)NC1=O` (H-YGGFCRRICRK-NH2; disulfide 5-9), the IC50 came out at 0.42 nM in assay [4], 6260 nM in assay [2] and 5.81 nM at Mu-type opioid receptor.
As to `CC[C@H](C)[C@@H]1NC(=O)[C@H](CCCN=C(N)N)NC(=O)[C@H](CCCN=C(N)N)NC(=O)[C@@H](NC(=O)[C@H](Cc2ccccc2)NC(=O)CNC(=O)[C@@H](C)NC(=O)[C@@H](N)Cc2ccc(O)cc2)CSSC[C@@H](C(N)=O)NC(=O)[C@@H]2CCCN2C(=O)[C@H](CCCN=C(N)N)NC1=O`, the IC50 in assay [2] is greater than 6000 nM; in assay [3] it was 81.2 nM; on Mu-type opioid receptor it was 9.69 nM.
Taken in the same sequence, the figures for `CC[C@H](C)[C@@H]1NC(=O)[C@H](CCCNC(=N)N)NC(=O)[C@H](CCCNC(=N)N)NC(=O)[C@@H](NC(=O)[C@H](Cc2ccccc2)NC(=O)CNC(=O)CNC(=O)[C@@H](N)Cc2ccc(O)cc2)CSSC[C@@H](C(N)=O)NC(=O)[C@H](CC(C)C)NC(=O)[C@H](CCCCN)NC(=O)[C@H]2CCCN2C(=O)[C@H](CCCNC(=N)N)NC1=O` were 4100 nM, 0.21 nM and 2.48 nM.
With `CC[C@H](C)[C@@H]1NC(=O)[C@H](CCCN=C(N)N)NC(=O)[C@H](CCCN=C(N)N)NC(=O)[C@@H](NC(=O)[C@H](Cc2ccccc2)NC(=O)CNC(=O)CNC(=O)[C@@H](N)Cc2ccc(O)cc2)CSSC[C@@H](C(=O)N2CCC[C@H]2C(=O)N[C@@H](CCCCN)C(N)=O)NC1=O` (H-YGGFCRRICPK-NH2; disulfide 5-9), the IC50 in assay [2] was greater than 3000 nM; in assay [3], 0.868 nM; on Mu-type opioid receptor it was 6.43 nM.
In the case of `CC[C@H](C)[C@@H]1NC(=O)[C@H](CCCN=C(N)N)NC(=O)[C@H](CCCN=C(N)N)NC(=O)[C@@H](NC(=O)[C@H](Cc2ccccc2)NC(=O)CNC(=O)CNC(=O)[C@@H](N)Cc2ccc(O)cc2)CSSC[C@@H](C(=O)N[C@@H](CCCCN)C(N)=O)NC(=O)[C@H](CCCN=C(N)N)NC1=O` (H-YGGFCRRIRCK-NH2; disulfide 5-10), the IC50 in assay [2] was greater than 3000 nM; in assay [3], 0.593 nM; on Mu-type opioid receptor, 4.26 nM.
For the compound `CC(C)C[C@H](NC(=O)[C@H](Cc1ccccc1)NC(=O)CNC(=O)CNC(=O)[C@@H](N)Cc1ccc(O)cc1)C(=O)N[C@@H](CCCN=C(N)N)C(=O)N[C@@H](CCCN=C(N)N)C(=O)N[C@H]1CSSC[C@H](C(N)=O)NC(=O)[C@H](CC(C)C)NC(=O)[C@H](CCCCN)NC(=O)[C@@H]2CCCN2C(=O)[C@H](CCCN=C(N)N)NC1=O`, the IC50 in assay [2] stood at 9.17 nM; in assay [3], 0.035 nM; at Mu-type opioid receptor, 0.38 nM.
The corresponding values for `CC[C@H](C)[C@@H]1NC(=O)[C@H](CCCN=C(N)N)NC(=O)[C@H](CCCN=C(N)N)NC(=O)[C@@H](NC(=O)[C@H](Cc2ccccc2)NC(=O)CNC(=O)CNC(=O)[C@@H](N)Cc2ccc(O)cc2)C(C)(C)SSC[C@@H](C(N)=O)NC(=O)[C@@H]2CCCN2C(=O)[C@H](CCCN=C(N)N)NC1=O` (H-YGGF[Pen]RRIRPC-NH2; disulfide 5-11) are greater than 6000 nM, 0.522 nM and 1.26 nM.
Consider `CC[C@H](C)[C@H]1NC(=O)[C@H](CCCN=C(N)N)NC(=O)[C@@H](NC(=O)[C@H](CC(C)C)NC(=O)[C@H](Cc2ccccc2)NC(=O)CNC(=O)CNC(=O)[C@@H](N)Cc2ccc(O)cc2)CSSC[C@@H](C(=O)N[C@@H](CCCCN)C(=O)O)NC(=O)[C@H](CCCN=C(N)N)NC1=O`, for which the Selectivity in assay [1] came to 10.
For `CC(C)C[C@H](NC(=O)[C@H](Cc1ccccc1)NC(=O)CNC(=O)CNC(=O)[C@@H](N)Cc1ccc(O)cc1)C(=O)N[C@@H](CCCNC(=N)N)C(=O)N[C@@H](CCCNC(=N)N)C(=O)N[C@@H]1CSSC[C@H](C(=O)N[C@@H](CCCCN)C(N)=O)NC(=O)[C@H](CCCCN)NC(=O)[C@@H]2CCCN2C(=O)[C@H](CCCNC(=N)N)NC1=O`, the IC50 is 25.3 nM in assay [2], 0.116 nM in assay [3] and 0.674 nM on Mu-type opioid receptor.
In turn, `CC[C@H](C)[C@@H]1NC(=O)[C@@H](CCCN=C(N)N)NC(=O)[C@H](CCCN=C(N)N)NC(=O)[C@H](NC(=O)[C@H](Cc2ccccc2)NC(=O)CNC(=O)CNC(=O)[C@@H](N)Cc2ccc(O)cc2)CSSC[C@H](C(=O)N[C@@H](CCCCN)C(=O)O)NC(=O)[C@@H](CCCN=C(N)N)NC1=O` showed a Selectivity in assay [1] of 139.
Still for that read-out and setting: in the case of `CC(C)C[C@H](NC(=O)[C@H](Cc1ccccc1)NC(=O)CNC(=O)CNC(=O)[C@@H](N)Cc1ccc(O)cc1)C(=O)N[C@@H](CCCN=C(N)N)C(=O)N[C@@H](CCCN=C(N)N)C(=O)N[C@@H]1CSSC[C@@H](C(=O)N[C@@H](CCCCN)C(=O)O)NC(=O)[C@@H](CCCCN)NC(=O)[C@@H]2CCCN2C(=O)[C@@H](CCCN=C(N)N)NC1=O` it was 56.
